What is called GI50 is the concentration that inhibits growth by half.

Molecules are shown by their SMILES.

These results are taken from ChEMBL document CHEMBL1142319, “New antitumor imidazo[2,1-b]thiazole guanylhydrazones and analogues” (2008).

Holding throughout (assay type): functional
Test [1] concerns HL-60. Description: Effect on cell growth in human HL60 cells assessed as cell number per mL at 2 uM. Also on record: scale not given here. The essentials:
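HL-60 cells in RPMI 1640 with 10% FBS and 2 mM glutamine, 37 °C, 5% CO2, doubling time about 24 h. Exposed 24 h to 2 µM compound diluted from DMSO into medium. Cells per mL counted with a Coulter counter.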

The test system of test [2] is HL-60. Description: Induction of cell death in human HL60 cells at 2 uM by propidium iodide staining method. The essentials: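 HL-60 cells in RPMI 1640 with 10% FBS and 2 mM glutamine at 37 °C, 5% CO2, exposed for 24 h to compound diluted in medium from DMSO. Cells were counterstained with propidium iodide (5 µg/mL) for plasma membrane integrity and analysed by flow cytometry. The readout is the percentage of PI-positive cells.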

Test [3] deals with Cancer cell lines. Description: Inhibition of human colon cancer cells. Particulars: for TGI: read-out: pTGI (converted). In outline:
(§1)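 NCI 60-cell-line panel, with results grouped by tissue subpanel. Compounds dissolved in DMSO and tested at five 10-fold dilutions, top concentration 10^-4 M. Values given as -log molar concentration for 50% growth inhibition (pGI50), total growth inhibition (pTGI) and 50% cell kill (pLC50), with subpanel means calculated.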

In test [4] the test system is Leukemia cell. Description: Inhibition of human leukemia cells. The note with it: for TGI: read-out: pTGI (converted). The essentials: as §1
In test [5] the test system is Cancer cell lines. Description: Inhibition of human non-small cell lung cancer cells. The note with it: for TGI: read-out: pTGI (converted). In outline:
as §1

In test [6] the test system is Cancer cell lines. Description: Inhibition of human CNS cancer cells. The note with it: for TGI: read-out: pTGI (converted). The essentials: as §1
Test [7] relates to Melanoma cell. Description: Inhibition of human melanoma cells. The note with it: for TGI: read-out: pTGI (converted). The essentials: as §1
Test [8] deals with Cancer cell lines. Description: Inhibition of human ovarian cancer cells. The note with it: for TGI: read-out: pTGI (converted). The essentials: as §1
Test [9] deals with Cancer cell lines. Description: Inhibition of human renal cancer cells. Particulars: for TGI: read-out: pTGI (converted). In outline:
as §1

For test [10], the system named is Cancer cell lines. Description: Inhibition of human prostate cancer cells. The note with it: for TGI: read-out: pTGI (converted). The essentials: as §1
Test [11] concerns Cancer cell lines. Description: Inhibition of human breast cancer cells. Particulars: for TGI: read-out: pTGI (converted). The essentials:
as §1

The test system of test [12] is HL-60. Description: Cell cycle arrest in human HL60 cells assessed as accumulation at G0/G1 phase at 2 uM. The essentials: (§2)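 HL-60 cells kept in RPMI 1640 with 10% FBS and 2 mM glutamine at 37 °C, 5% CO2. Treated 24 h at 2 µM from DMSO stock diluted in medium. Cells fixed in cold 70% ethanol and stained with propidium iodide 50 µg/mL plus RNAase 10 µg/mL for 30 min. DNA profiles read by flow cytometry on ≥10 000 cells, and phase percentages calculated.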

The test system of test [13] is HL-60. Description: Cell cycle arrest in human HL60 cells assessed as accumulation at S phase at 2 uM. The essentials: as §2
For test [14], the system named is HL-60. Description: Cell cycle arrest in human HL60 cells assessed as accumulation at G2/M phase at 2 uM. The essentials:
as §2

`Cc1cn2c(/C=N/NC3=NCCN3)c(-c3ccc(Cl)c([N+](=O)[O-])c3)nc2s1`: the Activity is on record as 780 in [1]; 11.9% in test [2]; 31.3% in test [12]; 53.7% in test [13]; 15% in test [14]. For the same compound, the GI50 is 1.2 µM in test [3]; 0.676 µM in test [4]; 1.55 µM in test [5]; 1.07 µM in test [6]; 0.977 µM in test [7]; 1.41 µM in test [8]. Also, the values for the GI50 in [9], in test [10] and in test [11] were 1.45 µM, 1.15 µM and 1.82 µM, respectively. The TGI in test [3] was 10 µM; in test [4], 6.17 µM; in test [5] it was 6.03 µM; in test [6], 4.27 µM; in [7], 2.4 µM; in [8] it was 3.39 µM. In addition, the results for the TGI in [9], in test [10] and in test [11] were 3.72 µM, 2.95 µM and 7.59 µM, respectively.
As for `Cc1cn2c(/C=N/NC(=N)NN)c(-c3ccc(Cl)c([N+](=O)[O-])c3)nc2s1`, the Activity in test [1] was determined as 760; in test [2] it was 7.8%; in [12], 35%; in [13], 51.9%; in [14] it was 13.1%. Moreover, the GI50 was 0.955 µM in test [3]; 6.31 µM in test [4]; 2.4 µM in [5]; 1.12 µM in test [6]; 1.82 µM in [7]; 1.29 µM in test [8]. Also, the GI50 was 3.24 µM in test [9], 3.39 µM in test [10] and 1.55 µM in [11]. For the same compound, the TGI was 2.09 µM in test [3]; 9.77 µM in test [5]; 2.95 µM in test [6]; 4.57 µM in test [7]; 3.72 µM in test [8]; 8.51 µM in test [9]. Besides, the results for the TGI in test [10] and in test [11] were 9.55 µM and 5.37 µM, respectively.
For the compound `Cc1cn2c(/C=N/NC(=N)N)c(-c3cc(Cl)sc3Cl)nc2s1`, the Activity was determined as 750 in test [1]; 7.4% in [2]; 35.3% in [12]; 50% in test [13]; 14.7% in test [14]. In addition, the 50% growth inhibitory concentration (GI50) in test [3] was 1.02 µM; in test [4], 0.891 µM; in [5] it was 1.1 µM; in test [6], 1.12 µM; in [7] it was 1.05 µM; in [8], 1.02 µM. Further, the GI50 in test [9] was 1.23 µM; in test [10], 0.794 µM; in test [11], 1.23 µM. Further, the TGI was 3.98 µM in test [3]; 1.78 µM in [4]; 3.63 µM in test [5]; 4.37 µM in test [6]; 3.09 µM in test [7]; 2.34 µM in test [8]. In addition, the TGI in test [9] is 3.02 µM; in test [10], 1.48 µM; in test [11], 2.63 µM.
For `Cc1cc(-c2nc3n(c2/C=N/NC(=N)N)CCS3)c(C)s1`, the GI50 in [3] is 13.8 µM; in test [4] it was 20.9 µM; in [5], 17 µM; in test [6], 18.6 µM; in test [7] it was 15.5 µM; in test [8], 24 µM. Besides, the results for the GI50 in [9], in test [10] and in [11] were 17.4 µM, 15.5 µM and 24 µM, respectively. Besides, the TGI in [3] was 29.5 µM; in test [5], 35.5 µM; in [6] it was 34.7 µM; in [7], 29.5 µM; in [8], 47.9 µM; in test [9], 38 µM. Besides, the TGI in [10] is 30.9 µM; in test [11], 41.7 µM.
In the case of `N=C(N)N/N=C/c1c(-c2ccsc2)nc2n1CCS2`, the GI50 in test [3] was 22.9 µM; in test [4], 19.1 µM; in test [5], 28.8 µM; in [6], 25.1 µM; in [7], 21.9 µM; in [8] it was 14.5 µM. Moreover, the GI50 is 28.2 µM in test [9], 17.4 µM in test [10] and 32.4 µM in test [11].
`Cc1cc(-c2nc3sccn3c2/C=N/NC(=N)N)c(C)s1`: the GI50 in test [3] is 15.5 µM; in test [4], 15.5 µM; in test [5], 16.6 µM; in test [6], 15.5 µM; in [7], 16.2 µM; in test [8], 17.4 µM. Further, the values for the GI50 in test [9], in test [10] and in test [11] were 17.8 µM, 13.8 µM and 16.2 µM, respectively. Also, the TGI in [3] is 32.4 µM; in [5], 33.1 µM; in [6], 30.2 µM; in [7], 30.9 µM; in [8], 33.9 µM; in test [9], 32.4 µM. For the same compound, the figures for the TGI in test [10] and in test [11] were 26.9 µM and 30.2 µM, respectively.
As to `COc1cc([N+](=O)[O-])c(OC)cc1-c1nc2sc(Cl)cn2c1/C=N\Nc1ccccn1`, the GI50 in [3] was 44.7 µM; in [4] it was 9.12 µM; in test [5] it was 25.7 µM; in test [6], 15.5 µM; in [7] it was 33.1 µM; in test [8], 20 µM. In addition, the GI50 in [9] is 13.5 µM; in [10], 16.2 µM; in test [11], 17.4 µM. In addition, the TGI in test [4] was 35.5 µM; in [6], 30.2 µM; in test [7], 46.8 µM; in test [8] it was 33.1 µM; in [9], 30.9 µM; in test [11], 41.7 µM.
Turning to `N=C(N)N/N=C/c1c(-c2cc(Cl)sc2Cl)nc2n1CCS2`, the GI50 in [3] is 1.82 µM; in test [4] it was 10.2 µM; in [5], 11.2 µM; in test [6], 8.71 µM; in test [7], 10 µM; in test [8] it was 10.5 µM. Besides, the GI50 in [9] was 10 µM; in test [10], 8.13 µM; in test [11], 12.3 µM. The TGI was 16.2 µM in [3]; 24.5 µM in [4]; 22.4 µM in [5]; 17.4 µM in test [6]; 20.4 µM in test [7]; 22.9 µM in test [8]. For the same compound, the TGI in test [9] was 20 µM; in test [10], 15.1 µM; in [11], 22.9 µM.
